Experimental data taken from ChEMBL document CHEMBL1147959, “N- and S-alpha-l-arabinopyranosyl[1,2,4]triazolo[3,4-b][1,3,4]thiadiazoles. First synthesis and biological evaluation” (2007).
In brackets after ≈: the same amount, converted by molar mass.

What was measured:
Type in all cases: functional
[1] = test system: Escherichia coli; test: Antibacterial activity against Escherichia coli ATCC 23556 at 5 mg/mL by diffusion agar method; conditions: read-out: IZ
Outline: (§1)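 Agar diffusion. Compounds and standard drugs were dissolved in DMSO at 5 mg/mL and diluted to 5, 2.5 and 1 mg/mL. Hundred microlitres of each concentration was applied. Inhibition was scored against the control: 0.1–0.5 cm beyond control = +, 0.6–1.0 cm = ++, 1.0–1.5 cm = +++, 0 = not detected.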

[2] = test system: Penicillium italicum; test: Antifungal activity against Penicillium italicum ATCC 48114 by broth dilution method
Outline: (§2)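 MIC by twofold serial broth dilution. Compounds were dissolved in DMSO at 1.6 mg/mL as stock. Dilutions in Mueller–Hinton broth and Sabouraud dextrose broth ran from 800 down to 0.78. Inoculated broth containing DMSO alone at the same dilutions served as control. Gentamycin and griseofulvin were the reference drugs.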

[3] = test system: Escherichia coli; test: Antibacterial activity against Escherichia coli ATCC 23556 by broth dilution method; outline: as §2
[4] = test system: Staphylococcus aureus; test: Antibacterial activity against Staphylococcus aureus ATCC 25923 by broth dilution method; outline: as §2
[5] = test system: Staphylococcus aureus; test: Antibacterial activity against Staphylococcus aureus ATCC 25923 at 5 mg/mL by diffusion agar method; conditions: read-out: IZ; outline: as §1
[6] = test system: Penicillium italicum; test: Antifungal activity against Penicillium italicum ATCC 48114 at 5 mg/mL by diffusion agar method; conditions: read-out: IZ; outline: as §1
[7] = test system: Escherichia coli; test: Antibacterial activity against Escherichia coli ATCC 23556 at 2.5 mg/mL by diffusion agar method; conditions: read-out: IZ; outline: as §1
[8] = test system: Pseudomonas aeruginosa; test: Antibacterial activity against Pseudomonas aeruginosa ATCC 10145 by broth dilution method
Outline: (§3)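 MIC by twofold serial broth dilution. Compounds were dissolved in DMSO as a 1.6 mg/mL stock and diluted in Mueller-Hinton broth or Sabouraud dextrose broth to 800, 400, 200, 100, 50, 25, 12.5, 6.25, 3.12, 1.56 and 0.78. A control of inoculated broth with DMSO alone at the same dilutions was included. Gentamycin and griseofulvin served as reference drugs.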

[9] = test system: Aspergillus fumigatus; test: Antifungal activity against Aspergillus fumigatus ATCC 96918 at 5 mg/mL by diffusion agar method; conditions: read-out: IZ; outline: as §1
[10] = test system: Bacillus subtilis; test: Antibacterial activity against Bacillus subtilis ATCC 6633 at 2.5 mg/mL by diffusion agar method; conditions: read-out: IZ; outline: as §1
[11] = test system: Staphylococcus aureus; test: Antibacterial activity against Staphylococcus aureus ATCC 25923 at 2.5 mg/mL by diffusion agar method; conditions: read-out: IZ; outline: as §1
[12] = test system: Bacillus subtilis; test: Antibacterial activity against Bacillus subtilis ATCC 6633 at 1 mg/mL by diffusion agar method; conditions: read-out: IZ; outline: as §1
[13] = test system: Syncephalastrum racemosum; test: Antifungal activity against Syncephalastrum racemosum ATCC 18192 at 2.5 mg/mL by diffusion agar method; conditions: read-out: IZ; outline: as §1
[14] = test system: Syncephalastrum racemosum; test: Antifungal activity against Syncephalastrum racemosum ATCC 18192 at 5 mg/mL by diffusion agar method; conditions: read-out: IZ; outline: as §1
[15] = test system: Pseudomonas aeruginosa; test: Antibacterial activity against Pseudomonas aeruginosa ATCC 10145 at 1 mg/mL by diffusion agar method; conditions: read-out: IZ; outline: as §1
[16] = test system: Pseudomonas aeruginosa; test: Antibacterial activity against Pseudomonas aeruginosa ATCC 10145 at 5 mg/mL by diffusion agar method; conditions: read-out: IZ; outline: as §1
[17] = test system: Bacillus subtilis; test: Antibacterial activity against Bacillus subtilis ATCC 6633 at 5 mg/mL by diffusion agar method; conditions: read-out: IZ; outline: as §1
[18] = test system: Bacillus subtilis; test: Antibacterial activity against Bacillus subtilis ATCC 6633 by broth dilution method; outline: as §3
[19] = test system: Aspergillus fumigatus; test: Antifungal activity against Aspergillus fumigatus ATCC 96918 at 1 mg/mL by diffusion agar method; conditions: read-out: IZ; outline: as §1
[20] = test system: Aspergillus fumigatus; test: Antifungal activity against Aspergillus fumigatus ATCC 96918 at 2.5 mg/mL by diffusion agar method; conditions: read-out: IZ; outline: as §1
[21] = test system: Syncephalastrum racemosum; test: Antifungal activity against Syncephalastrum racemosum ATCC 18192 by broth dilution method; outline: as §2
[22] = test system: Staphylococcus aureus; test: Antibacterial activity against Staphylococcus aureus ATCC 25923 at 1 mg/mL by diffusion agar method; conditions: read-out: IZ; outline: as §1
[23] = test system: Pseudomonas aeruginosa; test: Antibacterial activity against Pseudomonas aeruginosa ATCC 10145 at 2.5 mg/mL by diffusion agar method; conditions: read-out: IZ; outline: as §1
[24] = test system: Penicillium italicum; test: Antifungal activity against Penicillium italicum ATCC 48114 at 2.5 mg/mL by diffusion agar method; conditions: read-out: IZ; outline: as §1
[25] = test system: Aspergillus fumigatus; test: Antifungal activity against Aspergillus fumigatus ATCC 96918 by broth dilution method; outline: as §2
[26] = test system: Candida albicans; test: Antimicrobial activity against Candida albicans ATCC 14053 at 1 mg/mL by diffusion agar method; conditions: read-out: IZ; outline: as §1
[27] = test system: Escherichia coli; test: Antibacterial activity against Escherichia coli ATCC 23556 at 1 mg/mL by diffusion agar method; conditions: read-out: IZ; outline: as §1
[28] = test system: Candida albicans; test: Antimicrobial activity against Candida albicans ATCC 14053 at 2.5 mg/mL by diffusion agar method; conditions: read-out: IZ; outline: as §1
[29] = test system: Candida albicans; test: Antimicrobial activity against Candida albicans ATCC 14053 at 5 mg/mL by diffusion agar method; conditions: read-out: IZ; outline: as §1
[30] = test system: Candida albicans; test: Antimicrobial activity against Candida albicans ATCC 14053 by broth dilution method; outline: as §2
[31] = test system: Penicillium italicum; test: Antifungal activity against Penicillium italicum ATCC 48114 at 1 mg/mL by diffusion agar method; conditions: read-out: IZ; outline: as §1
[32] = test system: Syncephalastrum racemosum; test: Antifungal activity against Syncephalastrum racemosum ATCC 18192 at 1 mg/mL by diffusion agar method; conditions: read-out: IZ; outline: as §1

Row | Compound | zone of inhibition at 5000 µg/mL [1] | MIC [2] | MIC [3] | MIC [4] | zone of inhibition at 5000 µg/mL [5] | zone of inhibition at 5000 µg/mL [6] | zone of inhibition at 2500 µg/mL [7] | MIC [8] | zone of inhibition at 5000 µg/mL [9] | zone of inhibition at 2500 µg/mL [10] | zone of inhibition at 2500 µg/mL [11] | zone of inhibition at 1000 µg/mL [12] | zone of inhibition at 2500 µg/mL [13] | zone of inhibition at 5000 µg/mL [14] | zone of inhibition at 1000 µg/mL [15] | zone of inhibition at 5000 µg/mL [16] | zone of inhibition at 5000 µg/mL [17] | MIC [18] | zone of inhibition at 1000 µg/mL [19] | zone of inhibition at 2500 µg/mL [20] | also measured
1 | CC(=O)O[C@@H]1[C@@H](OC(C)=O)[C@H](n2nc3sc(-c4ccc(Cl)cc4)nn3c2=S)OC[C@@H]1OC(C)=O | 1 mm | > 1600 µg/mL | > 1600 µg/mL | > 1600 µg/mL | 1 mm | 1 mm |  |  |  |  |  |  |  |  |  |  |  |  |  |  | 
2 | CC(=O)O[C@@H]1[C@@H](OC(C)=O)[C@H](Sc2nnc3sc(-c4ccc(Cl)cc4)nn23)OC[C@@H]1OC(C)=O | 1 mm | 1600 µg/mL (≈ 3040 µM) | 1600 µg/mL (≈ 3040 µM) | 25 µg/mL (≈ 47.4 µM) | 1 mm | 1 mm | 1 mm | 12.5 µg/mL (≈ 23.7 µM) | 1 mm | 1 mm | 1 mm | 1 mm | 1 mm | 1 mm | 1 mm | 1 mm | 1 mm | 25 µg/mL (≈ 47.4 µM) | 1 mm | 1 mm | MIC [21]: 1600 µg/mL (≈ 3040 µM); zone of inhibition at 1000 µg/mL [22]: 1 mm; zone of inhibition at 2500 µg/mL [23]: 1 mm; zone of inhibition at 2500 µg/mL [24]: 1 mm; MIC [25]: 25 µg/mL (≈ 47.4 µM)
3 | O=C(N[C@H](CO)[C@H](O)c1ccc([N+](=O)[O-])cc1)C(Cl)Cl [CHLORAMPHENICOL] | 6 mm |  |  |  | 6 mm |  | 6 mm |  |  | 10 mm | 6 mm | 6 mm |  |  | 6 mm | 10 mm | 10 mm |  |  |  | zone of inhibition at 1000 µg/mL [26]: 6 mm; zone of inhibition at 1000 µg/mL [27]: 6 mm; zone of inhibition at 2500 µg/mL [28]: 6 mm; zone of inhibition at 1000 µg/mL [22]: 6 mm; zone of inhibition at 2500 µg/mL [23]: 10 mm; zone of inhibition at 5000 µg/mL [29]: 6 mm
4 | COC1=CC(=O)C[C@@H](C)[C@]12Oc1c(Cl)c(OC)cc(OC)c1C2=O [GRISEOFULVIN] |  | 50 µg/mL (≈ 142 µM) |  |  |  |  |  |  |  |  |  |  |  |  |  |  |  |  |  |  | MIC [30]: 50 µg/mL (≈ 142 µM); MIC [21]: 50 µg/mL (≈ 142 µM); MIC [25]: 50 µg/mL (≈ 142 µM)
5 | CN(C/C=C/C#CC(C)(C)C)Cc1cccc2ccccc12 [TERBINAFINE] |  |  |  |  |  | 10 mm |  |  | 10 mm |  |  |  | 10 mm | 10 mm |  |  |  |  | 6 mm | 10 mm | zone of inhibition at 1000 µg/mL [31]: 6 mm; zone of inhibition at 1000 µg/mL [32]: 10 mm; zone of inhibition at 2500 µg/mL [24]: 10 mm
6 | GENTAMICIN |  |  | 12.5 µg/mL | 3.12 µg/mL |  |  |  | 12.5 µg/mL |  |  |  |  |  |  |  |  |  | 1.56 µg/mL |  |  | 
